Converted amounts (≈) assume the structure as drawn. The source made the active and inactive calls. The rule behind the calls is not given here.
Columns and labels:
[1] = molecular target: Tyrosine-protein kinase Blk (Homo sapiens) (UniProt P51451); experiment: Binding affinity to BLK (unknown origin)
[2] = system: Epidermal growth factor receptor (Homo sapiens), P00533 [L858R,T790M]; settings: NCI-H1975, 33 nM
[3] = system: NCI-H1975; experiment: Antiproliferative activity against human NCI-H1975 cells expressing EGFR L858R/T790M double mutant after 72 hrs by MTS assay; type: functional, cell-based; settings: NCI-H1975, 72 h
[4] = Clearance in Sprague-Dawley rat at 25 mg/kg, po by LC/MS analysis; type: ADME, organism-based; set-up: dose 25 mg/kg, route oral; settings: in vivo
In short: (§1)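 Male Sprague-Dawley rats (180−220 g), n = 4 per route, single iv dose 5 mg/kg or oral gavage 25 mg/kg. Vehicle was 2% DMSO, 4% EtOH, 4% castor oil, 90% H2O. Orbital sinus blood was taken from 2 min to 72 h into heparinized tubes. Plasma levels were measured by LC/MS with propranolol internal standard and analysed by pharmacokinetic modelling.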

[5] = AUC (0 to infinity) in Sprague-Dawley rat at 25 mg/kg, po by LC/MS analysis; type: ADME, organism-based; set-up: dose 25 mg/kg, route oral, time infinity; settings: plasma; in short: as §1
[6] = system: NCI-H1975; experiment: Antitumor activity against human NCI-H1975 cells xenografted in SCID nude mouse assessed as tumor growth inhibition at 30 mg/kg, po qd after 14 days; type: functional; settings: NCI-H1975, 336 h, read-out: TGI
In short: (§2)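 SCID mice (6 weeks) were given H1975 cells subcutaneously in the right flank at 2 × 10^6 per mouse. At 200−300 mm3, n = 5 per group were randomized to daily oral vehicle or compound at 10 or 30 mg/kg for 14 days. Vehicle: 1% DMSO, 5% EtOH, 15% castor oil, 79% H2O. Tumors (W²·L/2) and body weight were measured every other day; TGI was calculated against vehicle controls.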

[7] = system: NCI-H1975; experiment: Effect on GADPH protein level in human NCI-H1975 cells at 3 to 330 nM after 2 hrs by Western blotting analysis; type: functional, cell-based
[8] = molecular target: Receptor-type tyrosine-protein kinase FLT3 (Homo sapiens) (UniProt P36888); experiment: Binding affinity to FLT3 (unknown origin)
[9] = molecular target: Proto-oncogene tyrosine-protein kinase Src (Homo sapiens) (UniProt P12931); experiment: Binding affinity to SRC (unknown origin)
[10] = molecular target: T1, Epidermal growth factor receptor (Homo sapiens, UniProt P00533, L858R/T790M); experiment: Inhibition of EGFR L858R/T790M double mutant (unknown origin) after 1.5 hrs by FRET-based Z'-Lyte assay; type: protein assay
T1 sequence (P00533 25-1210 T790M/L858R limits assumed): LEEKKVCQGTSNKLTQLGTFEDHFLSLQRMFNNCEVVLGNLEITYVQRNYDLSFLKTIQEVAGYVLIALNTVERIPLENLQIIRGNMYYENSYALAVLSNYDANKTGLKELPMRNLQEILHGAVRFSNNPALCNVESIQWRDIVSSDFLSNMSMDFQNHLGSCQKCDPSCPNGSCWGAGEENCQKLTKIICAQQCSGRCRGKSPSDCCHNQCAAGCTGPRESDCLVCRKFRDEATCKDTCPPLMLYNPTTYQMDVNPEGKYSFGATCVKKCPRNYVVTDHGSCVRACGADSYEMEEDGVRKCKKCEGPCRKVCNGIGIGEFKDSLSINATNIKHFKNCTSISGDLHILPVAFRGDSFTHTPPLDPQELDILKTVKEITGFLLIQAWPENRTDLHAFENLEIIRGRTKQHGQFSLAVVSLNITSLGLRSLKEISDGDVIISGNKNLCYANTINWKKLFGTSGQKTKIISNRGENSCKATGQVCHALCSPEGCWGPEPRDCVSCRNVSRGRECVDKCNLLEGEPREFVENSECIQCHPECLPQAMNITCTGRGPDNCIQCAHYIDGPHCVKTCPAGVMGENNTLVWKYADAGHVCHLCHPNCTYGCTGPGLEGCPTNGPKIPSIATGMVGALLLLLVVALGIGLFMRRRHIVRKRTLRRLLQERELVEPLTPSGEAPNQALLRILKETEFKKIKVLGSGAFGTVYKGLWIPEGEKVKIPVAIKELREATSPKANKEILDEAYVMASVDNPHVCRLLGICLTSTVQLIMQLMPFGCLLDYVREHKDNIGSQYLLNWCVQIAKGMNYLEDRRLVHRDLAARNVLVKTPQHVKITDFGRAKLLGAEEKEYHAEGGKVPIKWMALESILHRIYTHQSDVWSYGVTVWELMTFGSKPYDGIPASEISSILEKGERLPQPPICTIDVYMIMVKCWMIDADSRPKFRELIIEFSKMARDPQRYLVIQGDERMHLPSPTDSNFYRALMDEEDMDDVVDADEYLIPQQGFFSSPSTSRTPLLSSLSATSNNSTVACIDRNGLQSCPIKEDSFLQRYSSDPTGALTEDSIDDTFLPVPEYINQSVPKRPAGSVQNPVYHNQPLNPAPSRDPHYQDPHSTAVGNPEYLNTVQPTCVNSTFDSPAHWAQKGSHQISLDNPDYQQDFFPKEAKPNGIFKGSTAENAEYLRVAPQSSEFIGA

[11] = Antiproliferative activity against human H460 cells expressing wild-type EGFR after 72 hrs by MTS assay; type: cell-based; settings: NCI-H460, 72 h
In short: (§3)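 MTS proliferation assay: cells exposed to compound for 72 h at six concentrations (0.1 nM to 10 μM), each concentration run six times. Cell number per line set to give an absorbance of 0.5–1.2 at […]. IC50 from a nonlinear sigmoidal dose–response fit. Values are means of at least three independent experiments.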

[12] = system: NCI-H358; experiment: Antiproliferative activity against human NCI-H358 cells expressing wild-type EGFR after 72 hrs by MTS assay; type: cell-based; settings: NCI-H358, 72 h
[13] = molecular target: Proto-oncogene tyrosine-protein kinase receptor Ret (Homo sapiens) (UniProt P07949); experiment: Binding affinity to RET (unknown origin)
Chain of Proto-oncogene tyrosine-protein kinase receptor Ret (Homo sapiens) (P07949 whole entry): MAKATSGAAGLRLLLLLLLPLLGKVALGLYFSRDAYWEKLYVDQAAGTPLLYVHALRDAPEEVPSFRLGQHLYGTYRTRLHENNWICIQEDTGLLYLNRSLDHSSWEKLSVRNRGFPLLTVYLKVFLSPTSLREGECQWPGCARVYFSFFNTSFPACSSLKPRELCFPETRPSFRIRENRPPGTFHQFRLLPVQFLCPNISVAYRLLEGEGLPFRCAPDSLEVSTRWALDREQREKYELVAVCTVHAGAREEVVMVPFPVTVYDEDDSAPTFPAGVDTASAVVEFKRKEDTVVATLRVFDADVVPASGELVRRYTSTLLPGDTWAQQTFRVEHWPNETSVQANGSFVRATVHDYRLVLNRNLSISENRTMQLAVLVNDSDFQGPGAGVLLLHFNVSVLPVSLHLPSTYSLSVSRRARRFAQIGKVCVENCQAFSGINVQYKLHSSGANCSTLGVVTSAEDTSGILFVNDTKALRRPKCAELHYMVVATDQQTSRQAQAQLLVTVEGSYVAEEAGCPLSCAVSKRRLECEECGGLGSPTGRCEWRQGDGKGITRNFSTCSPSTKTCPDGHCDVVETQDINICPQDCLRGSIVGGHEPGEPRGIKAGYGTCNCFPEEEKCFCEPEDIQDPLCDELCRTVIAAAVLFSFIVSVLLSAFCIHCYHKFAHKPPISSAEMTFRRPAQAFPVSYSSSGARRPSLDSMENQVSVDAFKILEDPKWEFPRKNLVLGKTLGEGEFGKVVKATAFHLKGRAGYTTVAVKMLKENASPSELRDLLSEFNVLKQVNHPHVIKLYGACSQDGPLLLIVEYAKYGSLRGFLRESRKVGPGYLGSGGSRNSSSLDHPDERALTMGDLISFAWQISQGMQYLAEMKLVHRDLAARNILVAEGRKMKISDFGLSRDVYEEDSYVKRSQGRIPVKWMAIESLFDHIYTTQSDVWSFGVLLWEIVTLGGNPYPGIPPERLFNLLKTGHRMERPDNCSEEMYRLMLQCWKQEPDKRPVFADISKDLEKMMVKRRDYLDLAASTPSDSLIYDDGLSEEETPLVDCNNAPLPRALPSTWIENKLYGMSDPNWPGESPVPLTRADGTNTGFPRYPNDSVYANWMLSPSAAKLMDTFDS

[14] = system: NCI-H1975; experiment: Effect on AKT protein level in human NCI-H1975 cells at 3 to 330 nM after 2 hrs by Western blotting analysis; type: functional, cell-based
In short: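 H1975 cells were grown 24 h, then treated for 2 h with DMSO or 3–330 nM compound. Lysates were sonicated, run on SDS-PAGE, blotted to PVDF, blocked in 5% BSA/TBST, and probed for phospho/total EGFR (pY1068), Akt and Erk1/2 (pT202/pY204) with peroxidase secondary antibodies. Blots are representative of three experiments.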

[15] = system: NCI-H1975; experiment: Antitumor activity against human NCI-H1975 cells xenografted in po dosed SCID nude mouse assessed as tumor growth inhibition administered qd after 14 days; type: functional, organism-based; in short: as §2
[16] = molecular target: Platelet-derived growth factor receptor beta (Homo sapiens) (UniProt P09619); experiment: Binding affinity to PDGFRbeta (unknown origin)
Chain of Platelet-derived growth factor receptor beta (Homo sapiens) (P09619 whole entry, the tested form may be a part): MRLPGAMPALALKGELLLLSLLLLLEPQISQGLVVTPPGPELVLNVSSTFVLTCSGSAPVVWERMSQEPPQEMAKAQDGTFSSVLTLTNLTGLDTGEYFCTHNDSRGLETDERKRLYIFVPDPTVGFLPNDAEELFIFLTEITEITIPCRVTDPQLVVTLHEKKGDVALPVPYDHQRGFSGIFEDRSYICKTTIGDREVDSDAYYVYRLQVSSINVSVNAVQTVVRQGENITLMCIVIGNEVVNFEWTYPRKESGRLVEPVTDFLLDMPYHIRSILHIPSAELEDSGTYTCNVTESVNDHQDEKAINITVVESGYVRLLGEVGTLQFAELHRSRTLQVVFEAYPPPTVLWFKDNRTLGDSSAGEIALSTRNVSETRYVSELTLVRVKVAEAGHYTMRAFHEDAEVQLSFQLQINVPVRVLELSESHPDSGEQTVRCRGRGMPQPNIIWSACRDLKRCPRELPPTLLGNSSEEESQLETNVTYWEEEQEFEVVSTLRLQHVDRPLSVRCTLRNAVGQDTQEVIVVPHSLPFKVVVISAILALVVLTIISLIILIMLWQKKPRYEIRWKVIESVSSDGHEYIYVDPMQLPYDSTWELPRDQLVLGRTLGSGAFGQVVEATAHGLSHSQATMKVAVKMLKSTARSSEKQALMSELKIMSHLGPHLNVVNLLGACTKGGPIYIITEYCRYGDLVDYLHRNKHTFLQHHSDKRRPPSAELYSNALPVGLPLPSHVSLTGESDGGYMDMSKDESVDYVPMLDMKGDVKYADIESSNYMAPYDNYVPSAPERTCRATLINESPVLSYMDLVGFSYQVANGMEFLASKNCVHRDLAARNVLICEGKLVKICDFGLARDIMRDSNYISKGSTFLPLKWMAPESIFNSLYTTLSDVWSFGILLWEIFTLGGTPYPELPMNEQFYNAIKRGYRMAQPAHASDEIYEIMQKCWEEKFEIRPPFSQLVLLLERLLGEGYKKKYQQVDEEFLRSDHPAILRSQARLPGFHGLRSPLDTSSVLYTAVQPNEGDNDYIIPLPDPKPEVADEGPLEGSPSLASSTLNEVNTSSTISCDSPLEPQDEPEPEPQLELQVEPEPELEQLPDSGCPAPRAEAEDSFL

[17] = molecular target: Epithelial discoidin domain-containing receptor 1 (Homo sapiens) (UniProt Q08345); experiment: Binding affinity to DDR1 (unknown origin)
[18] = Thermodynamic aqueous solubility of the compound in PBS buffer at pH 6.8 after 24 hrs by HPLC analysis; type: physicochemical; settings: PBS buffer, pH 6.8; read-out: Therm_solubility
In short: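 Compound was shaken in aqueous buffer at pH 6.8 for 24 h at ambient temperature; dissolved concentration was measured by HPLC.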

[19] = Clearance in Sprague-Dawley rat at 5 mg/kg, iv by LC/MS analysis; type: ADME, organism-based; set-up: dose 5 mg/kg, route intravenous; settings: in vivo; in short: as §1
[20] = molecular target: T1, Epidermal growth factor receptor; experiment: Binding affinity to EGFR L858R/T790M double mutant (unknown origin)
[21] = Antiproliferative activity against human H1299 cells expressing wild-type EGFR after 72 hrs by MTS assay; type: cell-based; settings: NCI-H1299, 72 h; in short: as §3

Chain of Tyrosine-protein kinase Blk (Homo sapiens) (P51451 2-505 limits assumed): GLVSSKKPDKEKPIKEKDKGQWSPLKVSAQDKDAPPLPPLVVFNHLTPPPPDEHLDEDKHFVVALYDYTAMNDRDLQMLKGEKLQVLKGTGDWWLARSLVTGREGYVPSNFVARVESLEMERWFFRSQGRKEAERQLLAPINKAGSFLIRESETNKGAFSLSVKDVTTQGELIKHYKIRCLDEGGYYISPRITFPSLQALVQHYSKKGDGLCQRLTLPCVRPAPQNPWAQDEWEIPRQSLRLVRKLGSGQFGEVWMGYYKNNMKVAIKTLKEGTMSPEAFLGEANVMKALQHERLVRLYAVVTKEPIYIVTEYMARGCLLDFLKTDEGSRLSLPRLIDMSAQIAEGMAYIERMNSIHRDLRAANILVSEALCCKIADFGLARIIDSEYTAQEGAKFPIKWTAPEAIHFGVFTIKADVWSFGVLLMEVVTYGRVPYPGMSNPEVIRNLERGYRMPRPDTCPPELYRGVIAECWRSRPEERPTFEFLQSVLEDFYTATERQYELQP
Chain of Epidermal growth factor receptor (Homo sapiens), P00533 [L858R,T790M] (P00533 whole entry T790M/L858R, looked up): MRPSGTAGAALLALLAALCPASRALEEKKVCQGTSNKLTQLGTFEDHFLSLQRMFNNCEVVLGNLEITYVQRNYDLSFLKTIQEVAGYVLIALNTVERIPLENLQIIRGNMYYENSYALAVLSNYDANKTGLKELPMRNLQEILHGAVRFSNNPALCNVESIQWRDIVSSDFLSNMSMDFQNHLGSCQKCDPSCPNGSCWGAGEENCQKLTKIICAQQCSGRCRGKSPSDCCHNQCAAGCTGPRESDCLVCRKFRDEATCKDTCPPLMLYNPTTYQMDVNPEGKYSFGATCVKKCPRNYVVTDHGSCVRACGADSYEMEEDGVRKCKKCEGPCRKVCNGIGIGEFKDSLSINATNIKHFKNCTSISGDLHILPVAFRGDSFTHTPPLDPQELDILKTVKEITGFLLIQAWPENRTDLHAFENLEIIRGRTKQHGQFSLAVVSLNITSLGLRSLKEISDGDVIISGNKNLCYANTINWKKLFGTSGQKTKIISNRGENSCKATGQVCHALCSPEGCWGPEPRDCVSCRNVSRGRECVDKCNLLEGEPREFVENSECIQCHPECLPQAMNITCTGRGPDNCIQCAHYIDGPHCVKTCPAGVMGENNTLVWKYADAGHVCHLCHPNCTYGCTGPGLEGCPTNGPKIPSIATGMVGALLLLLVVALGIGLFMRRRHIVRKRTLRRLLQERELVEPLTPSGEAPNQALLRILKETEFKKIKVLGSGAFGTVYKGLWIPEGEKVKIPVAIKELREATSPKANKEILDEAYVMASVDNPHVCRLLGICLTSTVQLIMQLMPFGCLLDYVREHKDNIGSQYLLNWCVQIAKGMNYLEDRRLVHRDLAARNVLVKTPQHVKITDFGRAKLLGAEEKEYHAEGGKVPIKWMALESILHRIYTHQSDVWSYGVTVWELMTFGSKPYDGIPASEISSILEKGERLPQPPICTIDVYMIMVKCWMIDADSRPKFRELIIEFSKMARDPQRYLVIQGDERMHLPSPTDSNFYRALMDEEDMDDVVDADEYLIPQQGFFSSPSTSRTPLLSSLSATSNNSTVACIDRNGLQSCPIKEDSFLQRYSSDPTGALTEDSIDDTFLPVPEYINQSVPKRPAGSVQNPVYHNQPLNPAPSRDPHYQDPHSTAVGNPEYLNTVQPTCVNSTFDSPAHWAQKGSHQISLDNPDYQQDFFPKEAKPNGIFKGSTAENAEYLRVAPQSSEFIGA

C=CC(=O)N1CC[C@H](N2C(=O)N(c3ccccc3)Cc3cnc(Nc4ccc(N5CCN(C)CC5)c(C)c4)nc32)C1
Activity [1]: Active | inhibition [2]: Active | IC50 [3]: 47 nM | CL/F [4]: 167 mL/min/kg | AUC(0-inf) [5]: 2490 ng·h/mL | inhibition in vivo at 30 mg/kg [6]: 56.8% | Activity [7]: inactive | Activity [8]: Active | Activity [9]: Active | IC50 [10]: 9.2 nM | IC50 [11]: 16000 nM | IC50 [12]: > 20000 nM | Activity [13]: Active | Activity [14]: inactive | TGI [15]: Dose-dependent effect | Activity [16]: Active | Activity [17]: Active | solubility thermodynamic at 24 h [18]: 1270 µg/mL (≈ 2290 µM) | clearance [19]: 51.7 mL/min/kg | Kd [20]: 1.4 nM | IC50 [21]: 5100 nM
